Results from paper PMC7007868 (Molecular cancer therapeutics, 2019).
Where two headings read alike, the source gives them in different places.

Experiments:
[1] = system: refractory pediatric sarcomas; settings: prolonged infusion; cited from earlier work
MPNST xenograft = settings: single agent, twice-daily dosed; cited from earlier work
[2] = system: human MPNST cells (sNF96.2); experiment: Alamar blue viability dose response; assay type: cell-based; settings: SNF96.2, 72 h, read-out: IC50 growth inhibition
In short: (§1)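 Human MPNST cells and immortalized Schwann cells were grown at 37°C in humidified 5% CO2 and exposed to test compound for 72 h. Viability was read by alamar blue fluorescence at 590 nm and expressed as percent viable relative to untreated controls. Data are given ± S.D.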

[3] = Parallel artificial membrane permeation assay; assay type: in vitro ADME; settings: PAMPA
[4] = doses over 0.6 mg/kg daily, by treatment days 6–7; cited from earlier work
[5] = system: immortalized Schwann cells (ipn02.32λ); experiment: Alamar blue viability dose response; assay type: cell-based, human; settings: 72 hours drug treatment
In short: as §1

FGAR amidotransferase = settings: cited from earlier work
MPNST cells sNF02.2 = experiment: Alamar blue viability dose response; assay type: cell-based, human; settings: read-out: IC50 growth inhibition
[6] = Dose tolerance in non-tumored NPcis mice; assay type: in vivo, mouse; settings: 1.2 mg/kg p.o. × 5 days then 0.5 mg/kg p.o. daily, over thirty days
[7] = swine, cited from earlier work
Modified Irwin assay = assay type: in vivo, mouse; settings: days 0, 8, 15; for modified Irwin battery, autonomic and somatomotor function: B6 flank MPNST mice, oxotremorine 0.5 mg/kg s.c. once
In short: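 B6 flank MPNST mice on the 14-day efficacy dosing regimen or vehicle were scored blind on a modified Irwin autonomic/somatomotor battery on days 0, 8 and 15, including hang time (s) from an inverted wire. A separate cohort (n=5) received oxotremorine 0.5 mg/kg s.c. 30 min before testing as assay control. Scores were averaged and normalized to day-0 vehicle; grip times were compared by multiple t-tests.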

[8] = Plasma stability of JHU395, 60 min at 37°C; assay type: in vitro ADME; settings: one hour incubation, plasma of multiple species including humans
[9] = JHU395 pharmacokinetic analysis; assay type: in vivo, mouse
[10] = system: de novo purine biosynthesis (FGAR); experiment: Quantitative FGAR analysis in tumors; assay type: in vivo, mouse; settings: JHU395 1.2 mg/kg p.o.
In short: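 B6 flank MPNST mice (n=8/group) were given vehicle or 1.2 mg/kg/dose p.o. for five days. Tumors were snap frozen, homogenized in methanol with 10 µM deuterated N-acetylaspartic acid internal standard (5 µL/mg) and centrifuged at 16,000 × g for 5 min. Supernatants were run by UHPLC–orbitrap full-MS negative mode against an FGAR standard curve in untreated tumor ([…]). Group means were compared by t-test.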

murine flank MPNST = experiment: Efficacy in murine flank MPNST model; assay type: in vivo, mouse; settings: 1.2 mg/kg p.o. × 5 days, 0.5 mg/kg × 9 days; vehicle 1695 mm^3; p≤0.05
[11] = system: glutamine incorporation in murine flank MPNST; experiment: In vivo stable isotope flux analysis; set-up: species or system mouse; settings: 1.2 mg/kg/dose p.o. for five days; m+1, m+2 (IMP, AMP), m+3 (GMP)
In short: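 B6 flank MPNST mice received vehicle or test compound at 1.2 mg/kg/dose p.o. for five days. On harvest day they were dosed orally, then 30 min later given three 0.2 ml tail-vein injections of 200 mM ¹⁵N₂-glutamine, 15 min apart. Tumors were flash frozen, extracted in cold 80% methanol, dried and redissolved in 50% acetonitrile. Analysis was by C18 ion-pair (tributylamine) LC-Q-TOF MS with natural-abundance correction.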

[12] = swine and human plasma, at 1 hour; cited from earlier work
[13] = GI, hepatic and brain toxicity assessment during 14 days oral dosing; assay type: in vivo, mouse
In short: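 Flank MPNST mice were dosed orally for 14 days on the efficacy regimen against vehicle (n=9) and weighed thrice weekly as percent change from start. In a subset (n=3–4/condition), jejunum was fixed overnight in 10% neutral buffered formalin, paraffin-embedded, sectioned at ~5 µm and H&E-stained. A veterinary pathologist examined the sections for apoptotic figures and crypt architecture.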

glutamine utilization = experiment: Quantitative glutamine analysis in tumor and plasma; assay type: in vivo, mouse
[14] = system: human MPNST cells (sNF96.2) in human plasma; experiment: Tumor cell-to-plasma partitioning; assay type: in vitro ADME
In short: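 sNF96.2 cells were washed twice in PBS and resuspended in human plasma at 7.5 million cells/mL. Test compound was spiked at 20 µM and incubated 1 h at 37°C, then spun at 1000 × g for 5 min at 4°C. Plasma and PBS-washed cell pellets were stored at -80°C, and intact prodrug and released glutamine antagonist were measured by LC-MS/MS as percent of total. Mean ± S.E.M.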

[15] = system: human MPNST cells (sNF96.2); experiment: Glutamine titration, alamar blue growth; assay type: cell-based; settings: SNF96.2, 72 h, read-out: EC50 of glutamine to rescue growth
In short: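 sNF96.2 cells were plated at 1500–2000 cells/well in standard medium. The next day the medium was replaced with glutamine-free medium made with dialyzed FBS, and fixed glutamine concentrations were added across the plate. After 72 h, growth was read by alamar blue fluorescence at 590 nm as percent growth (± S.D.).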

[16] = system: immortalized Schwann cells (ipn02.32λ); experiment: Glutamine titration, alamar blue growth; assay type: cell-based; settings: Homo sapiens, 72 h, read-out: EC50 of glutamine to rescue growth
[17] = B6 mice, thirty minutes after JHU395 1.2 mg/kg oral
[18] = flank tumored mice, JHU395 1.2 mg/kg oral
[19] = 20 μM JHU395, one hour, sNF96.2 cells in human plasma

Sc1ncnc2nc[nH]c12 [6-MP, 6-mercaptopurine]
disease stabilization [1]: approximately 25%

O=C(Cc1cccc(OC(F)(F)F)c1)Nc1ccc(CCCCc2nnc(NC(=O)Cc3ccccn3)s2)nn1 [CB-839]
MPNST xenograft growth (MPNST xenograft): partially decreased

[N-]=[N+]=CC(=O)CC[C@H](N)C(=O)O [DON, 6-diazo-5-oxo-L-norleucine, reference compound]
IC50 [2]: 9.8 µM
Papp at 5 h, 20 μM ([3]; pH 7): 0.0095 ×10⁻⁶ cm/s
weight loss [4]: ~20%
effect on growth of immortalized Schwann cells [5]: minimally affected
concentration inhibiting the enzyme that converts FGAR to FGAM (FGAR amidotransferase): low micromolar levels
IC50 (MPNST cells sNF02.2; Homo sapiens, 72 h): 2.4 µM

CC(C)OC(=O)[C@H](CCC(=O)C=[N+]=[N-])NC(=O)OC(OC(=O)C(C)(C)C)c1ccccc1 (some centres unmarked) [JHU395]
tolerability of dosing regimen [6]: well-tolerated
apparent permeability Papp ([3]; 20 μM, pH 7.0, 5 h, room temperature): 5.707 ×10⁻⁶ cm/s
effect on growth of immortalized Schwann cells [5]: minimally affected
DON brain-to-plasma ratio ([7]; DON or JHU395-derived DON): 1.38
DON exposure in plasma AUC0→t ([7]; equimolar dose of DON or JHU395): 5.7 µM·h
enhancement of DON brain-to-plasma ratio (JHU395 vs DON) [7]: 9.3
modified Irwin battery, autonomic and somatomotor function (Modified Irwin assay): performed similarly
grip time from an inverted wire (Modified Irwin assay): unaffected
JHU395 remaining intact in plasma [8]: Over 80%
DON in jejunum [9, 17]: 0.18 nmol/g
DON in plasma [9, 17]: 0.91 nmol/mL
small intestine-to-plasma DON ratio [9, 17]: 0.20
DON plasma AUC [9, 18]: 0.977 µM·h
DON tumor AUC [9, 18]: 2.496 nmol·h/g
DON tumor Cmax [9, 18]: 1.8 nmol/g
accumulation of DON in GI tissue versus plasma ([9]; mice, full time-dependent pharmacokinetic analysis): no accumulation
fold increase of tumor FGAR versus vehicle [10]: 75 fold
tumor FGAR ([10]; vehicle 3.4 nmol/g, p≤0.01): 254.4 nmol/g
tumor volume at end of treatment (murine flank MPNST): 1045 mm^3
^15N2-glutamine isotopologue enrichment in IMP, AMP, GMP versus vehicle [11]: significantly lower enrichment
prodrug remaining intact in plasma [12]: 83–88%
IC50 (MPNST cells sNF02.2; sNF02.2, 72 hours drug treatment): 1.5 µM
change from starting weight ([13]; flank MPNST mice, 14 days oral dosing): ≤ 10%
jejunal histology versus vehicle ([13]; subset of animals, after 14 days oral dosing): No differences
brain histology postmortem ([13]; subset of brains, after 14 days oral dosing): no gross changes nor cortical vacuolization
plasma glutamine (glutamine utilization; flank MPNST mice, vehicle 475 nmol/ml, p≤0.0001): 729 nmol/mL
tumor glutamine (glutamine utilization; flank MPNST mice, vehicle 1293 nmol/g, p≤0.001): 2096 nmol/g
increase in plasma glutamine (glutamine utilization; non-tumored mice, versus vehicle): 25%
plasma glutamine (glutamine utilization; non-tumored mice, vehicle 830 nmol/ml, p≤0.01): 1036 nmol/mL
share of total DON measured in cells [14, 19]: 92%
share of total DON measured in plasma [14, 19]: 8%
intact JHU395 in MPNST cells ([14]; after one hour): minimal
intact JHU395 in plasma ([14]; after one hour): detected

NC(=O)CC[C@H](N)C(=O)O [glutamine]
EC50 [15]: 209 µM
EC50 [16]: 64.5 µM

O=C1CCCN1CC#CCN1CCCC1 [oxotremorine, reference compound]
modified Irwin battery, autonomic and somatomotor function (Modified Irwin assay): induced significant adverse effects
